Series [1] deals with Trypanosoma cruzi. Put plainly: Antitrypanosomal activity against Trypanosoma cruzi Tulahuen 2 epimastigotes assessed as inhibition of parasite growth at 25 uM relative to control. The series is classed as functional. Particulars: read-out: GI. Summed up: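 Epimastigotes of T. cruzi Tulahuen 2 strain exposed to compound at 25 µM. Growth inhibition is given as percentage relative to untreated parasites. Values are means of three separate experiments, SD under 10%.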

Series [2] relates to Trypanosoma cruzi. Put plainly: Antitrypanosomal activity against Trypanosoma cruzi Tulahuen 2 epimastigotes. The class given is functional, organism-based.
The nature of series [3]: Octanol-water partition coefficient of the compound. The class given is physicochemical.

The values that follow come from ChEMBL document CHEMBL1208769, “Anti-T. cruzi activities and QSAR studies of 3-arylquinoxaline-2-carbonitrile di-N-oxides” (Bioorg Med Chem Lett, 2010).

By IC50 is commonly meant the concentration at which inhibition is half-maximal. Usually logP stands for the decadic logarithm of the partition coefficient of the neutral form, usually between octanol and water. Low values mean lower lipophilicity, high ones higher lipophilicity. Turning to `N#Cc1c(-c2ccc(F)cc2)[n+]([O-])c2cc(F)c(F)cc2[n+]1[O-]`, the inhibition of growth at 25 µM in the series with Trypanosoma cruzi [1] was determined as 29.4%. Moreover, in the series on Trypanosoma cruzi [2], the IC50 is 36.6 µM. The compound also gave a lipophilicity (logP) in series [3] of 2.74.

Regarding `N#Cc1c(-c2ccc(Cl)cc2)[n+]([O-])c2cc(F)c(F)cc2[n+]1[O-]`, the inhibition of growth at 25 µM in the series with Trypanosoma cruzi [1] came out at 80.9%. Also, the 50% inhibitory concentration (IC50) in the series with Trypanosoma cruzi [2] turned out to be 11.3 µM. The lipophilicity (logP) in series [3] came out at 2.87.

Take `Cc1ccc(-c2c(C#N)[n+]([O-])c3cc(F)c(F)cc3[n+]2[O-])cc1`: in the series on Trypanosoma cruzi [1], the inhibition of growth at 25 µM worked out at 86.2%. The same compound returned a half-inhibitory concentration (IC50) in the series with Trypanosoma cruzi [2] of 14.6 µM. Also, the logP in series [3] came to 2.87.

`COc1ccc(-c2c(C#N)[n+]([O-])c3cc(F)c(F)cc3[n+]2[O-])cc1`: in the series on Trypanosoma cruzi [1], the inhibition of growth at 25 µM amounted to 91.6%. Besides, it took 12.1 µM to reach half-maximal inhibition in the series with Trypanosoma cruzi [2] (IC50). In series [3], this compound came in with a log partition coefficient (logP) of 2.09.

Consider `N#Cc1c(-c2ccc(OC(F)(F)F)cc2)[n+]([O-])c2cc(F)c(F)cc2[n+]1[O-]`, for which the inhibition of growth at 25 µM with Trypanosoma cruzi [1] is 74.4%. For the same compound, the IC50 in the series with Trypanosoma cruzi [2] came out at 9.9 µM. In addition, the logP in series [3] worked out at 2.45.

As for `N#Cc1c(-c2ccco2)[n+]([O-])c2cc(F)c(F)cc2[n+]1[O-]`, the inhibition of growth at 25 µM in the series with Trypanosoma cruzi [1] was 70.7%. The compound also showed an IC50 with Trypanosoma cruzi [2] of 13.1 µM. Besides, the logP in series [3] came out at 1.38.

With `N#Cc1c(-c2ccco2)[n+]([O-])c2cc(Cl)c(Cl)cc2[n+]1[O-]`, the inhibition of growth at 25 µM with Trypanosoma cruzi [1] was 67%. The midpoint of inhibition in the series with Trypanosoma cruzi [2], the IC50, lay at 13.1 µM. Besides, in series [3], the logP was 1.64.

As to `Cc1cc2c(cc1C)[n+]([O-])c(-c1ccco1)c(C#N)[n+]2[O-]`, in the series with Trypanosoma cruzi [1], the inhibition of growth at 25 µM is 64.7%. Besides, in the series on Trypanosoma cruzi [2], half-maximal inhibition (IC50) was put at 20.1 µM. Also, the lipophilicity (logP) in series [3] is 1.1.

Regarding `N#Cc1c(-c2cccs2)[n+]([O-])c2cc(F)c(F)cc2[n+]1[O-]`, the inhibition of growth at 25 µM in the series on Trypanosoma cruzi [1] was 82.9%. The same compound gave an IC50 in the series with Trypanosoma cruzi [2] of 10.4 µM. Also, the log partition coefficient (logP) in series [3] amounted to 2.15.

In the case of `N#Cc1c(-c2cccs2)[n+]([O-])c2cc(Cl)c(Cl)cc2[n+]1[O-]`, in the series on Trypanosoma cruzi [1], the inhibition of growth at 25 µM worked out at 78.5%. The compound also showed a concentration for half-maximal inhibition (IC50) in the series on Trypanosoma cruzi [2] of 10.4 µM. This compound gave a logP in series [3] of 2.41.

As to `Cc1cc2c(cc1C)[n+]([O-])c(-c1cccs1)c(C#N)[n+]2[O-]`, the inhibition of growth at 25 µM in the series on Trypanosoma cruzi [1] stood at 84.8%. The same compound had a half-maximal inhibitory concentration (IC50) in the series with Trypanosoma cruzi [2] of 16.7 µM. Also, the log partition coefficient (logP) in series [3] came out at 1.87.

For the compound `COc1ccccc1N1CCN(c2c(C#N)[n+]([O-])c3cc(Cl)ccc3[n+]2[O-])CC1`, in the series on Trypanosoma cruzi [1], the inhibition of growth at 25 µM was 100%. Besides, the IC50 in the series with Trypanosoma cruzi [2] is 6.5 µM. The compound also showed a log partition coefficient (logP) in series [3] of 1.91.

For `N#Cc1c(N2CCN(c3cccc(C(F)(F)F)c3)CC2)[n+]([O-])c2ccc(Cl)cc2[n+]1[O-]`, the inhibition of growth at 25 µM in the series with Trypanosoma cruzi [1] worked out at 94%. For the same compound, in the series with Trypanosoma cruzi [2], the 50% inhibitory concentration (IC50) is 6.7 µM. This compound registered a logP in series [3] of 2.99.

`N#Cc1c(NC(=O)c2ccco2)[n+]([O-])c2cc(F)c(F)cc2[n+]1[O-]`: in the series with Trypanosoma cruzi [1], the inhibition of growth at 25 µM was found to be 53.1%. Inhibition with Trypanosoma cruzi [2] was half-maximal at 19.2 µM (IC50). Moreover, in series [3], the log partition coefficient (logP) came to 0.868.

`N#Cc1c(NC(=O)c2cccs2)[n+]([O-])c2cc(F)c(F)cc2[n+]1[O-]`: the inhibition of growth at 25 µM with Trypanosoma cruzi [1] was determined as 92.4%. Besides, in the series with Trypanosoma cruzi [2], the IC50 turned out to be 10.8 µM. This compound returned a logP in series [3] of 1.62.

In the case of `COc1ccc(-c2c(C#N)[n+]([O-])c3cc(C)c(C)cc3[n+]2[O-])cc1`, in the series on Trypanosoma cruzi [1], the inhibition of growth at 25 µM came to 100%. In the series with Trypanosoma cruzi [2], the IC50 was found to be 18.3 µM. In series [3], this compound had a logP of 2.06.

Turning to `Cc1cc2c(cc1C)[n+]([O-])c(-c1ccccc1)c(C#N)[n+]2[O-]`, the inhibition of growth at 25 µM with Trypanosoma cruzi [1] amounted to 97.4%. Besides, the IC50 in the series with Trypanosoma cruzi [2] turned out to be 22.1 µM. For the same compound, in series [3], the logP was 2.33.

Take `Cc1ccc(-c2c(C#N)[n+]([O-])c3cc(Cl)c(Cl)cc3[n+]2[O-])cc1`: the inhibition of growth at 25 µM in the series with Trypanosoma cruzi [1] stood at 95.6%. The IC50 in the series with Trypanosoma cruzi [2] is 14.6 µM. The compound also yielded a lipophilicity (logP) in series [3] of 3.1.

On to `Cc1cc2c(cc1C)[n+]([O-])c(-c1ccc(F)cc1)c(C#N)[n+]2[O-]`, for which the inhibition of growth at 25 µM in the series on Trypanosoma cruzi [1] was 92.5%. The IC50 in the series on Trypanosoma cruzi [2] is 16.4 µM. The compound further came in with a logP in series [3] of 2.72.

For `N#Cc1c(-c2ccc(Cl)cc2)[n+]([O-])c2cc(Cl)c(Cl)cc2[n+]1[O-]`, the inhibition of growth at 25 µM in the series on Trypanosoma cruzi [1] worked out at 89.8%. Moreover, the IC50 in the series with Trypanosoma cruzi [2] was found to be 13.8 µM. Also, in series [3], the lipophilicity (logP) was 3.1.

As for `Cc1ccc(-c2c(C#N)[n+]([O-])c3cc(C)c(C)cc3[n+]2[O-])cc1`, in the series on Trypanosoma cruzi [1], the inhibition of growth at 25 µM was 98.2%. Moreover, the concentration for half-maximal inhibition (IC50) with Trypanosoma cruzi [2] was 21.2 µM. In series [3], this compound gave a log partition coefficient (logP) of 2.57.

As to `N#Cc1c(-c2ccc(F)cc2)[n+]([O-])c2cc(Cl)c(Cl)cc2[n+]1[O-]`, in the series with Trypanosoma cruzi [1], the inhibition of growth at 25 µM came out at 85.3%. In the series on Trypanosoma cruzi [2], this compound gave a half-maximal inhibitory concentration (IC50) of 11.3 µM. The compound further had a logP in series [3] of 2.98.

Turning to `COc1ccc(-c2c(C#N)[n+]([O-])c3cc(Cl)c(Cl)cc3[n+]2[O-])cc1`, in the series on Trypanosoma cruzi [1], the inhibition of growth at 25 µM was 42.7%. The IC50 with Trypanosoma cruzi [2] turned out to be 29 µM. Further, the log partition coefficient (logP) in series [3] was 2.33.

Turning to `Cc1cc2c(cc1C)[n+]([O-])c(-c1ccc(OC(F)(F)F)cc1)c(C#N)[n+]2[O-]`, in the series with Trypanosoma cruzi [1], the inhibition of growth at 25 µM is 79.8%. Inhibition with Trypanosoma cruzi [2] was half-maximal at 10.6 µM (IC50). The lipophilicity (logP) in series [3] was found to be 2.41.

For `Cc1cc2c(cc1C)[n+]([O-])c(-c1ccc(Cl)cc1)c(C#N)[n+]2[O-]`, the inhibition of growth at 25 µM in the series with Trypanosoma cruzi [1] came to 98.7%. In the series on Trypanosoma cruzi [2], the half-inhibitory concentration (IC50) is 16.4 µM. The logP in series [3] was 2.83.

On to `N#Cc1c(-c2ccc(OC(F)(F)F)cc2)[n+]([O-])c2cc(Cl)c(Cl)cc2[n+]1[O-]`, for which the inhibition of growth at 25 µM in the series with Trypanosoma cruzi [1] worked out at 82%. For the same compound, in the series with Trypanosoma cruzi [2], inhibition was half-maximal at 7.2 µM (IC50). Besides, the lipophilicity (logP) in series [3] came to 2.68.
